Measured values taken from ChEMBL document CHEMBL1137629, “Antiproliferative effect of dihydroxyacetone on Trypanosoma brucei bloodstream forms: cell cycle progression, subcellular alterations, and cell death” (Antimicrob Agents Chemother, 2007).
The source made the active and inactive calls. The rule behind the calls is not given here.

Columns and labels:
[1] = system: Trypanosoma brucei; assay: Induction of programmed cell death in Trypanosoma brucei bloodstream form assessed as death of total cell population at > 4 mM up to 24 hrs using propidium iodide staining by FACS analysis
[2] = system: Trypanosoma brucei; assay: Trypanocidal activity against Trypanosoma brucei bloodstream form at > 1 mM; assay type: functional, organism-based
[3] = system: Trypanosoma brucei; assay: Effect on cell cycle of Trypanosoma brucei bloodstream form assessed as DNA content at 5 uM after 24 hrs using propidium iodide staining by FACS analysis; assay type: functional
Summary of the method: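 T. brucei bloodstream forms (MITat 1.2, strain EATRO 427), axenic culture at 37°C, 5% CO₂. Treated 24 h. At least 5 × 10⁵ cells washed in PBS, lysed hypotonically 30 min at room temperature in 10 mM phosphate buffer pH 7.4 with 6 μM digitonin. Nuclei stained with propidium iodide (10 μg/ml final) and analysed by flow cytometry for G₁/S/G₂ distribution and degraded DNA.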

[4] = system: Trypanosoma brucei; assay: Induction of apoptosis-like programmed cell death in Trypanosoma brucei bloodstream form assessed as phosphatidylserine exposure in outer leaflet of plasma membrane at 2 mM after 24 hrs by V-Fluos staining staining; assay type: functional
Summary of the method: (§1)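 After 24 h DHA exposure of axenic bloodstream-form T. brucei MITat 1.2 (EATRO 427; 37°C, 5% CO₂), cells were washed in HEPES buffer (10 mM, pH 7.4, 140 mM NaCl, 5 mM CaCl₂). They were then stained with annexin V-Fluos for 15 min at 4°C and analysed by flow cytometry.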

[5] = system: Trypanosoma brucei; assay: Trypanocidal activity against Trypanosoma brucei bloodstream form at 4 mM up to 24 hrs by spectrophotometry; assay type: functional
Summary of the method: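 Proliferation measured in complete medium (33 mM glucose, 15% serum) with a range of DHA concentrations. Cell density followed over 24 h. Triplicate, SD.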

[6] = system: Trypanosoma brucei; assay: Induction of apoptosis-like programmed cell death in Trypanosoma brucei bloodstream form assessed as loss of mitochondrial-membrane potential at 2 mM after 24 hrs by TMRE staining; assay type: functional
Summary of the method: (§2)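 T. brucei MITat 1.2 (EATRO 427) bloodstream forms were grown axenically at 37°C, 5% CO₂ and exposed to DHA for 24 h. Cells at 10⁶/ml were stained with 25 nM TMRE in culture medium for 30 min at 37°C and read at once by flow cytometry. Depolarization control: valinomycin 100 nM. Lower fluorescence signifies lost membrane potential.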

[7] = system: Trypanosoma brucei; assay: Effect on morphological changes in Trypanosoma brucei bloodstream form assessed as appearance of multiple folds in mitochondrion membrane at 3 mM after 24 hrs by transmission electron microscopy; assay type: functional, organism-based
Summary of the method: (§3)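 Parasites exposed 24 h to 3 mM DHA. 10⁸ cells fixed 1 h at 4°C in 2% glutaraldehyde in 0.2 M sodium cacodylate with 0.12 M sucrose, held overnight in buffer, postfixed in 1.5% osmium tetroxide and stained with 0.5% uranyl acetate. Dehydrated in ethanol, cleared in propylene oxide, embedded in Agar 100. Sections stained with 5% uranyl acetate and 0.4% lead citrate for TEM. Rapamycin (5 μM) served as the autophagy positive control.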

[8] = system: Trypanosoma brucei; assay: Effect on morphological changes in Trypanosoma brucei bloodstream form assessed as presence of kinetoplast at 5 mM after 20 hrs by scanning electron microscopy; assay type: functional, organism-based
Summary of the method: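 Cells grown 20 h with 5 mM DHA. Fixed and stained as for TEM (glutaraldehyde, osmium tetroxide, uranyl acetate), then dehydrated through 50, 75, 95 and 100% ethanol. Critical-point dried and gold-palladium sputter-coated for scanning electron microscopy.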

[9] = system: Trypanosoma brucei; assay: Induction of apoptosis-like programmed cell death in Trypanosoma brucei bloodstream form assessed as loss of mitochondrial-membrane potential at 4 mM after 24 hrs by TMRE staining; assay type: functional
Summary of the method: as §2

[10] = system: Trypanosoma brucei; assay: Effect on morphological changes in Trypanosoma brucei bloodstream form assessed as increase in autophagic vaculoe structures at 3 mM after 24 hrs by transmission electron microscopy; assay type: functional, organism-based
Summary of the method: as §3

[11] = system: Trypanosoma brucei; assay: Effect on cell cycle of Trypanosoma brucei bloodstream form assessed as induction of necrosis at 5 uM after 24 hrs using propidium iodide staining by FACS analysis; assay type: functional
[12] = system: Trypanosoma brucei; assay: Induction of necrosis in Trypanosoma brucei bloodstream form assessed as death of total cell population at > 4 mM up to 24 hrs using propidium iodide staining by FACS analysis
[13] = system: Trypanosoma brucei; assay: Induction of apoptosis-like programmed cell death in Trypanosoma brucei bloodstream form assessed as increase in intracellular reactive oxygen species production at 1 mM after 24 hrs by FACS analysis; assay type: functional
Summary of the method: (§4)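 Bloodstream-form T. brucei MITat 1.2 (VSG 221, strain EATRO 427) were grown axenically at 37°C, 5% CO₂ and exposed to DHA for 24 h. Control and treated cells were then loaded with 10 μM dichlorofluorescein diacetate for 1 h at 37°C. Intracellular fluorescence intensity was read by flow cytometry.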

[14] = system: Trypanosoma brucei; assay: Trypanocidal activity against Trypanosoma brucei bloodstream form assessed as induction of autophagy at 3 mM after 24 hrs by transmission electron microscopy; assay type: functional, organism-based
Summary of the method: as §3

[15] = system: Trypanosoma brucei; assay: Induction of apoptosis-like programmed cell death in Trypanosoma brucei bloodstream form assessed as loss of mitochondrial-membrane potential at 5 uM after 24 hrs by TMRE staining; assay type: functional
[16] = system: Trypanosoma brucei; assay: Induction of apoptosis-like programmed cell death in Trypanosoma brucei bloodstream form assessed as loss of mitochondrial-membrane potential at 3 mM after 24 hrs by TMRE staining; assay type: functional
Summary of the method: as §2

[17] = system: Trypanosoma brucei; assay: Induction of apoptosis-like programmed cell death in Trypanosoma brucei bloodstream form assessed as increase in intracellular reactive oxygen species production at 2 mM after 24 hrs by FACS analysis; assay type: functional
Summary of the method: as §4

[18] = system: Trypanosoma brucei; assay: Effect on cell cycle of Trypanosoma brucei bloodstream form assessed as increase in cells with two nuclei and two kinetoplasts at 1 to 3 mM using DAPI staining by phase-contrast microscopy; assay type: functional, organism-based
Summary of the method: (§5)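 Bloodstream forms (MITat 1.2, EATRO 427) grown 24 h with or without DHA. Aliquots washed twice in PBS, resuspended, placed on slides and fixed with methanol. Stained 5 min with DAPI (0.1 μg/ml final), then washed. Phase-contrast and fluorescence images scored for nucleus/kinetoplast numbers (1N1K, 1N2K, 2N2K, 2N1K, abnormal). n = 4, Student's t test, SD.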

[19] = system: Trypanosoma brucei; assay: Effect on morphological changes in Trypanosoma brucei bloodstream form assessed as presence of kinetoplast after 24 hrs using DAPI staining by phase-contrast microscopy; assay type: functional, organism-based
Summary of the method: as §5

[20] = system: Trypanosoma brucei; assay: Effect on morphological changes in Trypanosoma brucei bloodstream form assessed as increase in cell size after 24 hrs using DAPI staining by phase-contrast microscopy; assay type: functional, organism-based
[21] = system: Trypanosoma brucei; assay: Induction of apoptosis-like programmed cell death in Trypanosoma brucei bloodstream form assessed as phosphatidylserine exposure in outer leaflet of plasma membrane at 4 mM after 24 hrs by V-Fluos staining staining; assay type: functional
Summary of the method: as §1

[22] = system: Trypanosoma brucei; assay: Effect on morphological changes in Trypanosoma brucei bloodstream form assessed as dilation of mitochondrion membrane at 3 mM after 24 hrs by transmission electron microscopy; assay type: functional, organism-based
Summary of the method: as §3

[23] = system: Trypanosoma brucei; assay: Effect on morphological changes in Trypanosoma brucei bloodstream form assessed as disorder of mitochondrion structure at 3 mM after 24 hrs by transmission electron microscopy; assay type: functional, organism-based
Summary of the method: as §3

[24] = system: Trypanosoma brucei; assay: Effect on cell cycle of Trypanosoma brucei bloodstream form assessed as induction of necrosis at 1 mM after 24 hrs using propidium iodide staining by FACS analysis; assay type: functional
Summary of the method: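 Bloodstream forms exposed 24 h at 37°C, 5% CO₂. Cells at 2 × 10⁶/ml incubated 10 min with propidium iodide (5 μg/ml), and uptake read by flow cytometry as a measure of membrane integrity. Digitonin (6 μM) served as the necrosis positive control.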

**Q.** Which Activity [1] does the source give for `O=C(CO)CO` [DIHYDROXYACETONE] here?
**A.** Active

**Q.** What about the Activity [2] of the same compound?
**A.** Active

**Q.** What about the Activity [3] of the same compound?
**A.** 47%

**Q.** What about the Activity [4] of the same compound?
**A.** 10.1%

**Q.** And the Activity [5]?
**A.** 100%

**Q.** What about the Activity [6] of the same compound?
**A.** 7.3%

**Q.** And the Activity [7]?
**A.** Active

**Q.** And the Activity [8]?
**A.** inactive

**Q.** And the Activity [9]?
**A.** 26.8%

**Q.** And the Activity [10]?
**A.** Active

**Q.** What about the Activity [11] of the same compound?
**A.** 4.5%

**Q.** What about the Activity [12] of the same compound?
**A.** Active

**Q.** And the Activity [13]?
**A.** 5.9%

**Q.** What about the Activity [14] of the same compound?
**A.** Active

**Q.** And the Activity [15]?
**A.** 31.4%

**Q.** What about the Activity [16] of the same compound?
**A.** 12.3%

**Q.** And the Activity [17]?
**A.** 10.6%

**Q.** And the Activity [18]?
**A.** Active

**Q.** What about the Activity [19] of the same compound?
**A.** Dose-dependent effect

**Q.** And the Activity [20]?
**A.** Dose-dependent effect

**Q.** What about the Activity [21] of the same compound?
**A.** 20%

**Q.** What about the Activity [22] of the same compound?
**A.** Active

**Q.** And the Activity [23]?
**A.** Active

**Q.** And the Activity [24]?
**A.** 4%
